Laboratory results reported in ChEMBL document CHEMBL1129462, “Synthesis and angiotensin II receptor antagonistic activities of benzimidazole derivatives bearing acidic heterocycles as novel tetrazole bioisosteres” (J Med Chem, 1996).

System: not listed separately
Experiment: Bioavailability
Format: ADME, organism-based
Conditions: eutheria, in vivo; read-out: BA

| bioavailability [%] | SMILES |
| --- | --- |
| 51 | CCOc1nc2cccc(C(=O)O)c2n1Cc1ccc(-c2ccccc2-c2nsc(O)n2)cc1 |
| 5 | CCOc1nc2cccc(C(=O)O)c2n1Cc1ccc(-c2ccccc2-c2nnn[nH]2)cc1 |
| 20 | CCOc1nc2cccc(C(=O)O)c2n1Cc1ccc(-c2ccccc2-c2noc(=O)[nH]2)cc1 [AZILSARTAN] |

System: not listed separately
Experiment: Partition coefficient (logP)
Format: physicochemical
Conditions: octanol/water

| logP | SMILES |
| --- | --- |
| 1.58 | CCOc1nc2cccc(C(=O)O)c2n1Cc1ccc(-c2ccccc2-c2nsc(O)n2)cc1 |

System: not listed separately
Experiment: pka value was determined
Format: physicochemical
Conditions: not given
Outline: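 pKa of the acidic group was estimated from the corresponding methyl ester. Titration was potentiometric with standardized 0.1 N NaOH in DMSO–H2O (2:3) at 26 °C.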

| pKa | SMILES |
| --- | --- |
| 6.6 | CCOc1nc2cccc(C(=O)O)c2n1Cc1ccc(-c2ccccc2-c2nsc(O)n2)cc1 |
| 5.3 | CCOc1nc2cccc(C(=O)O)c2n1Cc1ccc(-c2ccccc2-c2nnn[nH]2)cc1 |
| 6.1 | CCOc1nc2cccc(C(=O)O)c2n1Cc1ccc(-c2ccccc2-c2noc(=O)[nH]2)cc1 [AZILSARTAN] |

Molecular target: not listed separately
Experiment: Inhibition of specific binding of [125I]angiotensin II (0.2 nM) to angiotensin II receptor in bovine adrenal cortex
Format: tissue-based, Bos taurus
Conditions: not given

| SMILES | IC50 [µM] |
| --- | --- |
| CCCc1nc2cccc(C(=O)O)c2n1Cc1ccc(-c2ccccc2-c2nsc(O)n2)cc1 | 0.36 |
| CCOc1nc2cccc(C(=O)OC)c2n1Cc1ccc(-c2ccccc2C2=NOS(=O)N2)cc1 (stereo unspecified) | 0.46 |
| CSc1nc2cccc(C(=O)O)c2n1Cc1ccc(-c2ccccc2-c2nsc(O)n2)cc1 | 0.5 |
| CSc1nc2cccc(C(=O)O)c2n1Cc1ccc(-c2ccccc2-c2noc(S)n2)cc1 | 1 |
| CCCCc1nc(Cl)c(CO)n1Cc1ccc(-c2ccccc2-c2nnn[nH]2)cc1 [LOSARTAN] | 0.15 |
| CCCCc1nc2cccc(C(=O)O)c2n1Cc1ccc(-c2ccccc2-c2noc(O)n2)cc1 | 0.62 |
| CCOc1nc2cccc(C(=O)O)c2n1Cc1ccc(-c2ccccc2-c2nsc(O)n2)cc1 | 0.25 |
| CCc1nc2cccc(C(=O)O)c2n1Cc1ccc(-c2ccccc2-c2nsc(O)n2)cc1 | 0.069 |
| CCCCc1nc2cccc(C(=O)OC)c2n1Cc1ccc(-c2ccccc2-c2nsc(O)n2)cc1 | > 1 |
| CCOc1nc2cccc(C(=O)OC)c2n1Cc1ccc(-c2ccccc2-c2noc(S)n2)cc1 | > 1 |
| CCNc1nc2cccc(C(=O)O)c2n1Cc1ccc(-c2ccccc2-c2nsc(O)n2)cc1 | 0.13 |
| Cc1nc2cccc(C(=O)O)c2n1Cc1ccc(-c2ccccc2-c2noc(S)n2)cc1 | > 1 |
| CCSc1nc2cccc(C(=O)O)c2n1Cc1ccc(-c2ccccc2-c2nsc(O)n2)cc1 | 0.47 |
| CCSc1nc2cccc(C(=O)O)c2n1Cc1ccc(-c2ccccc2-c2noc(S)n2)cc1 | 0.69 |
| CNc1nc2cccc(C(=O)O)c2n1Cc1ccc(-c2ccccc2-c2nsc(O)n2)cc1 | 0.54 |
| Cc1nc2cccc(C(=O)O)c2n1Cc1ccc(-c2ccccc2-c2nsc(O)n2)cc1 | 0.97 |
| CCc1nc2cccc(C(=O)O)c2n1Cc1ccc(-c2ccccc2-c2noc(S)n2)cc1 | 0.34 |
| CCCCc1nc2cccc(C(=O)OC)c2n1Cc1ccc(-c2ccccc2-c2noc(S)n2)cc1 | > 1 |
| CCCCc1nc2cccc(C(=O)O)c2n1Cc1ccc(-c2ccccc2-c2noc(S)n2)cc1 | 0.76 |
| CCCSc1nc2cccc(C(=O)O)c2n1Cc1ccc(-c2ccccc2-c2noc(S)n2)cc1 | > 1 |
| CCOc1nc2cccc(C(=O)OC)c2n1Cc1ccc(-c2ccccc2-c2nn[nH]n2)cc1 | 0.066 |
| CCOc1nc2cccc(C(=O)O)c2n1Cc1ccc(-c2ccccc2-c2noc(=O)[nH]2)cc1 [AZILSARTAN] | 0.42 |
| CCCCc1nc2cccc(C(=O)O)c2n1Cc1ccc(-c2ccccc2-c2nn[nH]n2)cc1 | 0.55 |

The remaining lines, values ahead:

| IC50 [µM] | SMILES |
| --- | --- |
| > 1 | CCCCc1nc2cccc(C(=O)OC)c2n1Cc1ccc(-c2ccccc2C2=NOS(=O)N2)cc1 (stereo unspecified) |
| 0.72 | CCCCc1nc2cccc(C(=O)O)c2n1Cc1ccc(-c2ccccc2-c2nsc(O)n2)cc1 |
| > 1 | CCCSc1nc2cccc(C(=O)O)c2n1Cc1ccc(-c2ccccc2-c2nsc(O)n2)cc1 |
| 0.32 | CCCCc1nc2cccc(C(=O)OC)c2n1Cc1ccc(-c2ccccc2-c2nn[nH]n2)cc1 |
| 0.9 | CCCCc1nc2cccc(C(=O)OC)c2n1Cc1ccc(-c2ccccc2-c2noc(O)n2)cc1 |
| 0.44 | CCOc1nc2cccc(C(=O)OC)c2n1Cc1ccc(-c2ccccc2-c2noc(O)n2)cc1 |
| 0.92 | CCCOc1nc2cccc(C(=O)O)c2n1Cc1ccc(-c2ccccc2-c2nsc(O)n2)cc1 |
| 0.39 | CCCc1nc2cccc(C(=O)O)c2n1Cc1ccc(-c2ccccc2-c2noc(S)n2)cc1 |
| 0.11 | CCOc1nc2cccc(C(=O)O)c2n1Cc1ccc(-c2ccccc2-c2nnn[nH]2)cc1 |
| 0.75 | CCOc1nc2cccc(C(=O)OC)c2n1Cc1ccc(-c2ccccc2-c2nsc(O)n2)cc1 |

Molecular target: T1, Angiotensin II receptor (Rattus norvegicus) (UniProt P29089+P25095+P35351)
Experiment: Percent inhibition of angiotensin II (0.1 ug/kg iv) -induced pressor response 7 hr after administration of test compounds (1 mg/kg po) in conscious male Sprague-Dawley rats
Format: functional, organism-based
Conditions: not given
Outline: (§1)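 Conscious male Sprague-Dawley rats were given the test compound at 1 mg/kg orally. They were then challenged with AII at 0.1 μg/kg iv. The AII-induced pressor response was measured 3 and 7 h after dosing and expressed as percent inhibition.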

| SMILES | inhibition [%] |
| --- | --- |
| CCCc1nc2cccc(C(=O)O)c2n1Cc1ccc(-c2ccccc2-c2nsc(O)n2)cc1 | 100 |
| COc1nc2cccc(C(=O)O)c2n1Cc1ccc(-c2ccccc2-c2nsc(O)n2)cc1 | 91 |
| CSc1nc2cccc(C(=O)O)c2n1Cc1ccc(-c2ccccc2-c2nsc(O)n2)cc1 | 100 |
| CSc1nc2cccc(C(=O)O)c2n1Cc1ccc(-c2ccccc2-c2noc(S)n2)cc1 | 91 |
| CCCCc1nc2cccc(C(=O)O)c2n1Cc1ccc(-c2ccccc2-c2noc(O)n2)cc1 | 64 |
| CCc1nc2cccc(C(=O)O)c2n1Cc1ccc(-c2ccccc2-c2nsc(O)n2)cc1 | 100 |
| CCOc1nc2cccc(C(=O)OC)c2n1Cc1ccc(-c2ccccc2-c2noc(S)n2)cc1 | 93 |
| CCNc1nc2cccc(C(=O)O)c2n1Cc1ccc(-c2ccccc2-c2nsc(O)n2)cc1 | 71 |
| Cc1nc2cccc(C(=O)O)c2n1Cc1ccc(-c2ccccc2-c2noc(S)n2)cc1 | 50 |
| CCSc1nc2cccc(C(=O)O)c2n1Cc1ccc(-c2ccccc2-c2nsc(O)n2)cc1 | 100 |
| CCSc1nc2cccc(C(=O)O)c2n1Cc1ccc(-c2ccccc2-c2noc(S)n2)cc1 | 100 |
| CNc1nc2cccc(C(=O)O)c2n1Cc1ccc(-c2ccccc2-c2nsc(O)n2)cc1 | 29 |
| Cc1nc2cccc(C(=O)O)c2n1Cc1ccc(-c2ccccc2-c2nsc(O)n2)cc1 | 71 |
| CCc1nc2cccc(C(=O)O)c2n1Cc1ccc(-c2ccccc2-c2noc(S)n2)cc1 | 89 |
| CCCSc1nc2cccc(C(=O)O)c2n1Cc1ccc(-c2ccccc2-c2noc(S)n2)cc1 | 100 |

Results, then the compound that gave them:

| inhibition [%] | SMILES |
| --- | --- |
| 100 | CCCSc1nc2cccc(C(=O)O)c2n1Cc1ccc(-c2ccccc2-c2nsc(O)n2)cc1 |
| 100 | CCOc1nc2cccc(C(=O)OC)c2n1Cc1ccc(-c2ccccc2-c2noc(O)n2)cc1 |
| 100 | CCCOc1nc2cccc(C(=O)O)c2n1Cc1ccc(-c2ccccc2-c2nsc(O)n2)cc1 |
| 94 | CCCc1nc2cccc(C(=O)O)c2n1Cc1ccc(-c2ccccc2-c2noc(S)n2)cc1 |
| 100 | CCOc1nc2cccc(C(=O)OC)c2n1Cc1ccc(-c2ccccc2-c2nsc(O)n2)cc1 |

System: Rattus norvegicus
Experiment: Percent inhibition of AII (0.1 ug/kg iv) -induced pressor response at 7 hr after administration of test compounds (0.1 mg/kg po) in conscious male Sprague-Dawley rats.
Format: functional
Conditions: in the assay text read “3 hr” for “7 hr”
Outline: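 In conscious male Sprague-Dawley rats, the oral test dose was 0.1 mg/kg. The pressor response to an AII challenge (0.1 μg/kg iv) was recorded after dosing, and percent inhibition was calculated.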

| SMILES | Inhibition [%] |
| --- | --- |
| CCOc1nc2cccc(C(=O)O)c2n1Cc1ccc(-c2ccccc2-c2nsc(O)n2)cc1 | 100 |
| CCCCc1nc2cccc(C(=O)OC)c2n1Cc1ccc(-c2ccccc2-c2nsc(O)n2)cc1 | 10 |
| CCCCc1nc2cccc(C(=O)O)c2n1Cc1ccc(-c2ccccc2-c2nsc(O)n2)cc1 | 19 |
| CCCCc1nc2cccc(C(=O)O)c2n1Cc1ccc(-c2ccccc2-c2noc(S)n2)cc1 | 19 |

System: Rattus norvegicus
Experiment: Percent inhibition of AII ([…]) -induced pressor response 7 hr after administration of test compounds (1 mg/kg po) in conscious male Sprague-Dawley rats.
Format: functional
Conditions: not given

| SMILES | Inhibition [%] |
| --- | --- |
| CCOc1nc2cccc(C(=O)OC)c2n1Cc1ccc(-c2ccccc2C2=NOS(=O)N2)cc1 (stereo unspecified) | 29 |

Molecular target: T1, Angiotensin II receptor (Rattus norvegicus)
Experiment: Percent inhibition of angiotensin II (0.1 ug/kg iv) -induced pressor response 3h after administration of test compounds (1 mg/kg po) in conscious male Sprague-Dawley rats
Format: functional, organism-based
Conditions: not given
Outline: as §1

| SMILES | inhibition [%] |
| --- | --- |
| CCCc1nc2cccc(C(=O)O)c2n1Cc1ccc(-c2ccccc2-c2nsc(O)n2)cc1 | 100 |
| COc1nc2cccc(C(=O)O)c2n1Cc1ccc(-c2ccccc2-c2nsc(O)n2)cc1 | 88 |
| CCOc1nc2cccc(C(=O)OC)c2n1Cc1ccc(-c2ccccc2C2=NOS(=O)N2)cc1 (stereo unspecified) | 35 |
| CSc1nc2cccc(C(=O)O)c2n1Cc1ccc(-c2ccccc2-c2nsc(O)n2)cc1 | 100 |
| CSc1nc2cccc(C(=O)O)c2n1Cc1ccc(-c2ccccc2-c2noc(S)n2)cc1 | 100 |
| CCCCc1nc2cccc(C(=O)O)c2n1Cc1ccc(-c2ccccc2-c2noc(O)n2)cc1 | 68 |
| CCOc1nc2cccc(C(=O)O)c2n1Cc1ccc(-c2ccccc2-c2nsc(O)n2)cc1 | 100 |
| CCc1nc2cccc(C(=O)O)c2n1Cc1ccc(-c2ccccc2-c2nsc(O)n2)cc1 | 100 |
| CCCCc1nc2cccc(C(=O)OC)c2n1Cc1ccc(-c2ccccc2-c2nsc(O)n2)cc1 | 87 |
| CCOc1nc2cccc(C(=O)OC)c2n1Cc1ccc(-c2ccccc2-c2noc(S)n2)cc1 | 83 |
| CCNc1nc2cccc(C(=O)O)c2n1Cc1ccc(-c2ccccc2-c2nsc(O)n2)cc1 | 70 |
| Cc1nc2cccc(C(=O)O)c2n1Cc1ccc(-c2ccccc2-c2noc(S)n2)cc1 | 57 |
| CCSc1nc2cccc(C(=O)O)c2n1Cc1ccc(-c2ccccc2-c2nsc(O)n2)cc1 | 100 |
| CCSc1nc2cccc(C(=O)O)c2n1Cc1ccc(-c2ccccc2-c2noc(S)n2)cc1 | 100 |
| CNc1nc2cccc(C(=O)O)c2n1Cc1ccc(-c2ccccc2-c2nsc(O)n2)cc1 | 32 |
| Cc1nc2cccc(C(=O)O)c2n1Cc1ccc(-c2ccccc2-c2nsc(O)n2)cc1 | 80 |
| CCc1nc2cccc(C(=O)O)c2n1Cc1ccc(-c2ccccc2-c2noc(S)n2)cc1 | 91 |
| CCCCc1nc2cccc(C(=O)OC)c2n1Cc1ccc(-c2ccccc2-c2noc(S)n2)cc1 | 84 |
| CCCCc1nc2cccc(C(=O)O)c2n1Cc1ccc(-c2ccccc2-c2noc(S)n2)cc1 | 82 |
| CCCSc1nc2cccc(C(=O)O)c2n1Cc1ccc(-c2ccccc2-c2noc(S)n2)cc1 | 100 |
| CCOc1nc2cccc(C(=O)O)c2n1Cc1ccc(-c2ccccc2-c2noc(=O)[nH]2)cc1 [AZILSARTAN] | 100 |

Second part, the compound after the results:

| inhibition [%] | SMILES |
| --- | --- |
| 63 | CCCCc1nc2cccc(C(=O)OC)c2n1Cc1ccc(-c2ccccc2C2=NOS(=O)N2)cc1 (stereo unspecified) |
| 92 | CCCCc1nc2cccc(C(=O)O)c2n1Cc1ccc(-c2ccccc2-c2nsc(O)n2)cc1 |
| 100 | CCCSc1nc2cccc(C(=O)O)c2n1Cc1ccc(-c2ccccc2-c2nsc(O)n2)cc1 |
| 100 | CCOc1nc2cccc(C(=O)OC)c2n1Cc1ccc(-c2ccccc2-c2noc(O)n2)cc1 |
| 83 | CCCOc1nc2cccc(C(=O)O)c2n1Cc1ccc(-c2ccccc2-c2nsc(O)n2)cc1 |
| 96 | CCCc1nc2cccc(C(=O)O)c2n1Cc1ccc(-c2ccccc2-c2noc(S)n2)cc1 |
| 100 | CCOc1nc2cccc(C(=O)OC)c2n1Cc1ccc(-c2ccccc2-c2nsc(O)n2)cc1 |

System: Rattus norvegicus
Experiment: Percent inhibition of AII-induced pressor response 7 hr after administration of test compounds (1 mg/kg po) in conscious male Sprague-Dawley rats.
Conditions: not given

| SMILES | Inhibition [%] |
| --- | --- |
| CCCCc1nc2cccc(C(=O)OC)c2n1Cc1ccc(-c2ccccc2C2=NOS(=O)N2)cc1 (stereo unspecified) | 22 |

System: Rattus norvegicus
Experiment: Percent inhibition of AII (0.1 ug/kg iv) -induced pressor response at 3 hr after administration of test compounds (0.1 mg/kg po) in conscious male Sprague-Dawley rats.
Conditions: not given

| SMILES | Inhibition [%] |
| --- | --- |
| CCCCc1nc2cccc(C(=O)OC)c2n1Cc1ccc(-c2ccccc2-c2noc(S)n2)cc1 | 7 |
| CCOc1nc2cccc(C(=O)O)c2n1Cc1ccc(-c2ccccc2-c2noc(=O)[nH]2)cc1 [AZILSARTAN] | 75 |
